Test results published in ChEMBL document CHEMBL1124373, “Specific inhibition of benzodiazepine receptor binding by some N-(indol-3-ylglyoxylyl)amino acid derivatives: stereoselective interactions” (J Med Chem, 1989).

Columns and labels:
[1] = target: T1, GABA-A receptor; anion channel (Bos taurus) (UniProt P10063+P08220+P20237+P08219+P10064+P22300); assay: Relative binding to GABA-A benzodiazepine receptor in the presence and absence of GABA (GABA shift); assay type: protein-complex assay
Summary of the method: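 Exhaustively washed bovine cortical membranes were used. Binding inhibition used 0.9 nM [3H]flunitrazepam at 0 °C for 90 min in 50 mM Tris-HCl pH 7.4. IC50 was determined by log-probit analysis without and with 10 µM GABA. Ratio = IC50 without GABA / IC50 with GABA.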

[2] = target: GABA-A receptor; anion channel; assay: Inhibitory concentration against [3H]flunitrazepam binding to benzodiazepine receptor from bovine cerebral cortex; assay type: tissue-based
Summary of the method: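 Membranes from bovine cerebral cortex were homogenized in 0.32 M sucrose with protease inhibitors, osmotically shocked, and suspended in 50 mM Tris-HCl pH 7.4. Membrane (0.5 mg protein) was incubated with 0.9 nM [3H]flunitrazepam at 0 °C for 90 min, then filtered and counted. Nonspecific binding was defined with 10 µM diazepam. IC50 came from log-probit analysis of six to eight concentrations in triplicate; values are means ± SEM of four determinations.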

[3] = target: T1, GABA-A receptor; anion channel (Bos taurus); assay: Percentage inhibition of [3H]flunitrazepam binding to benzodiazepine receptor from bovine cerebral cortex at a concentration of 250 uM; assay type: tissue-based
[4] = system: Mus musculus; assay: Antagonism of Diazepam anticonvulsant effect in mice treated with 60 mg/kg PTZ; assay type: functional
[5] = system: Mus musculus; assay: Dose required to induce convulsions in mice treated with subcutaneous PTZ (40 mg/kg); assay type: functional; details: sc
Summary of the method: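 Groups of 10 mice received graded ip doses (0.1 mL) suspended in 1% carboxymethylcellulose, or vehicle alone. A subconvulsant PTZ dose of 40 mg/kg followed 30 min later. ED50 is the dose inducing convulsions in 50% of mice.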

| SMILES | IC50 [2] [µM] | also measured |
| --- | --- | --- |
| CCOC(=O)[C@@H](C)NC(=O)C(=O)c1c[nH]c2ccc([N+](=O)[O-])cc12 | 3 | Ratio [1]: 0.79 |
| CCOC(=O)[C@H](Cc1ccccc1)NC(=O)C(=O)c1c[nH]c2ccc(OC)cc12 | – | inhibition [3]: 77% |
| C[C@H](NC(=O)C(=O)c1c[nH]c2ccc(Br)cc12)C(=O)O | 7.1 | – |
| CCOC(=O)[C@H](C)NC(=O)C(=O)c1c[nH]c2ccc([N+](=O)[O-])cc12 | 0.07 | Ratio [1]: 0.67; ED50 [4]: 100 mg/kg; ED50 [5]: 150 mg/kg |
| CCOC(=O)[C@@H](C)NC(=O)C(=O)c1c[nH]c2ccc(Br)cc12 | 52 | Ratio [1]: 0.85 |
| C[C@H](NC(=O)C(=O)c1c[nH]c2ccccc12)C(=O)O | 48 | – |
| O=C(N[C@H](Cc1ccccc1)C(=O)O)C(=O)c1c[nH]c2ccc(Cl)cc12 | 48 | – |
| CCOC(=O)[C@H](C)NC(=O)C(=O)c1c[nH]c2ccccc12 | 7.5 | – |
| O=C(N[C@@H](Cc1ccccc1)C(=O)O)C(=O)c1c[nH]c2ccccc12 | – | inhibition [3]: 47% |
| CCOC(=O)[C@H](Cc1ccccc1)NC(=O)C(=O)c1c[nH]c2ccc(Cl)cc12 | 30 | – |
| O=C(N[C@@H](Cc1ccccc1)C(=O)O)C(=O)c1c[nH]c2ccc([N+](=O)[O-])cc12 | 4 | – |
| C[C@@H](NC(=O)C(=O)c1c[nH]c2ccc(Br)cc12)C(=O)O | 80 | – |
| CCOC(=O)[C@@H](Cc1ccccc1)NC(=O)C(=O)c1c[nH]c2ccc(Br)cc12 | 220 | – |
| COc1ccc2[nH]cc(C(=O)C(=O)N[C@H](C)C(=O)O)c2c1 | 170 | – |
| CCOC(=O)[C@H](C)NC(=O)C(=O)c1c[nH]c2ccc(Br)cc12 | 0.18 | Ratio [1]: 0.78; ED50 [4]: 50 mg/kg; ED50 [5]: 40 mg/kg |
| CCOC(=O)C(Cc1ccccc1)NC(=O)C(=O)c1c[nH]c2ccc(Br)cc12 (configuration not stated) | 180 | – |
| C[C@@H](NC(=O)C(=O)c1c[nH]c2ccc([N+](=O)[O-])cc12)C(=O)O | 19 | – |
| CCOC(=O)[C@@H](Cc1ccccc1)NC(=O)C(=O)c1c[nH]c2ccc([N+](=O)[O-])cc12 | 2.8 | – |
| CCOC(=O)[C@@H](C)NC(=O)C(=O)c1c[nH]c2ccc(Cl)cc12 | 25 | Ratio [1]: 0.92 |
| O=C(N[C@@H](Cc1ccccc1)C(=O)O)C(=O)c1c[nH]c2ccc(Br)cc12 | 60 | – |
| O=C(N[C@H](Cc1ccccc1)C(=O)O)C(=O)c1c[nH]c2ccc(Br)cc12 | 245 | inhibition [3]: 51% |
| CCOC(=O)[C@@H](Cc1ccccc1)NC(=O)C(=O)c1c[nH]c2ccccc12 | – | inhibition [3]: 55% |
| C[C@H](NC(=O)C(=O)c1c[nH]c2ccc([N+](=O)[O-])cc12)C(=O)O | 3 | – |

| SMILES | IC50 [2] [µM] | also measured |
| --- | --- | --- |
| O=C(NC(Cc1ccccc1)C(=O)O)C(=O)c1c[nH]c2ccc(Br)cc12 (configuration not stated) | 158 | – |
| CCOC(=O)[C@H](Cc1ccccc1)NC(=O)C(=O)c1c[nH]c2ccc(Br)cc12 | 55 | – |
| CCOC(=O)[C@H](Cc1ccccc1)NC(=O)C(=O)c1c[nH]c2ccccc12 | – | inhibition [3]: 69% |
| CCOC(=O)[C@H](Cc1ccccc1)NC(=O)C(=O)c1c[nH]c2ccc([N+](=O)[O-])cc12 | 0.1 | – |
| CCOC(=O)[C@@H](Cc1ccccc1)NC(=O)C(=O)c1c[nH]c2ccc(OC)cc12 | – | inhibition [3]: 30% |
| O=C(N[C@H](Cc1ccccc1)C(=O)O)C(=O)c1c[nH]c2ccc([N+](=O)[O-])cc12 | 21 | – |
| CCOC(=O)[C@H](C)NC(=O)C(=O)c1c[nH]c2ccc(Cl)cc12 | 0.15 | Ratio [1]: 0.9 |
| CCOC(=O)[C@H](C)NC(=O)C(=O)c1c[nH]c2ccc(OC)cc12 | 0.9 | – |
| CC(NC(=O)C(=O)c1c[nH]c2ccc(Br)cc12)C(=O)O (configuration not stated) | 40 | – |
| COc1ccc2[nH]cc(C(=O)C(=O)N[C@@H](Cc3ccccc3)C(=O)O)c2c1 | – | inhibition [3]: 50% |
| CC(NC(=O)C(=O)c1c[nH]c2ccccc12)C(=O)O (configuration not stated) | 105 | – |
| CCOC(=O)C(C)NC(=O)C(=O)c1c[nH]c2ccccc12 (configuration not stated) | 13 | – |
| COc1ccc2[nH]cc(C(=O)C(=O)N[C@H](Cc3ccccc3)C(=O)O)c2c1 | – | inhibition [3]: 18% |
| O=C(N[C@@H](Cc1ccccc1)C(=O)O)C(=O)c1c[nH]c2ccc(Cl)cc12 | 12 | – |
| CCOC(=O)[C@@H](Cc1ccccc1)NC(=O)C(=O)c1c[nH]c2ccc(Cl)cc12 | 45 | – |
| C[C@H](NC(=O)C(=O)c1c[nH]c2ccc(Cl)cc12)C(=O)O | 5.01 | – |
| CCOC(=O)[C@@H](C)NC(=O)C(=O)c1c[nH]c2ccc(OC)cc12 | 110 | – |
| C[C@@H](NC(=O)C(=O)c1c[nH]c2ccccc12)C(=O)O | 304 | inhibition [3]: 32% |
| C[C@@H](NC(=O)C(=O)c1c[nH]c2ccc(Cl)cc12)C(=O)O | 46 | – |
| CCOC(=O)[C@@H](C)NC(=O)C(=O)c1c[nH]c2ccccc12 | 17 | – |
| COc1ccc2[nH]cc(C(=O)C(=O)N[C@@H](C)C(=O)O)c2c1 | 22 | – |
| O=C(N[C@H](Cc1ccccc1)C(=O)O)C(=O)c1c[nH]c2ccccc12 | – | inhibition [3]: 32% |
